Results on 12 compounds are retold here after ChEMBL document CHEMBL2385053, “Novel isoquinoline derivatives as antimicrobial agents” (2013).

The subject of assay [1] is Salmonella typhi. In words: Bactericidal activity against Salmonella typhi CECT 409 at 0.2 mg/disk after 24 hrs by paper disk-agar diffusion method. It counts as functional, Salmonella enterica subsp. enterica serovar Typhi. A digest of the protocol:
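Paper disk-agar diffusion, run in triplicate. 24-h culture reactivated in nutrient broth and grown a further 24 h at 28 or 37 °C by species. 1 mL suspension mixed into 15 mL plate count agar. Four 0.5 cm disks placed per plate, incubated 24 h in the dark. Inhibition zone (mm) reported as mean ± SE of three independent experiments; vehicle disks as negative control.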

The subject of another assay is Bacillus cereus. As to the kind of experiment: Bactericidal activity against Bacillus cereus CECT 148 at 0.2 mg/disk after 24 hrs by paper disk-agar diffusion method. The format is functional. An outline of the steps: (§1)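 Each bacterial strain was taken from a 24-h culture on solid medium, reactivated in Nutrient Broth, and grown a further 24 h at 28 or 37 °C depending on the strain. 1 mL of suspension was mixed with 15 mL Plate Count Agar. Four 0.5 cm paper disks (0.2 mg/disk) were placed on the set agar. Controls were vehicle-only disks and tetracycline. Plates were incubated 24 h, dark, 28 or 37 °C. The inhibition zone was read in mm as the mean ± SE of three independent experiments.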
Background: A growth-free zone around the sample is the usual read-out of agar diffusion tests.

In assay [2] the test system is Escherichia coli. As to the kind of experiment: Bactericidal activity against Escherichia coli CECT 100 at 0.2 mg/disk after 24 hrs by paper disk-agar diffusion method relative to control. It counts as functional.
Assay [3] concerns Escherichia coli. In words: Bactericidal activity against Escherichia coli CECT 405 at 0.2 mg/disk after 24 hrs by paper disk-agar diffusion method. The format is functional. An outline of the steps:
as §1

For another assay, the system named is Enterococcus faecalis. In words: Bactericidal activity against Enterococcus faecalis CECT 481 at 0.2 mg/disk after 24 hrs by paper disk-agar diffusion method. The format is functional. An outline of the steps: as §1
Assay [4] concerns Escherichia coli. In words: Bactericidal activity against Escherichia coli CECT 100 at 0.2 mg/disk after 24 hrs by paper disk-agar diffusion method. It counts as functional. An outline of the steps: as §1
Another assay relates to Staphylococcus aureus. As to the kind of experiment: Bactericidal activity against Staphylococcus aureus CECT 86 at 0.2 mg/disk after 24 hrs by paper disk-agar diffusion method. The format is functional. A digest of the protocol: as §1
The subject of assay [5] is Pectobacterium carotovorum. As to the kind of experiment: Bactericidal activity against Erwinia carotovora CECT 225 at 0.2 mg/disk after 24 hrs by paper disk-agar diffusion method. It counts as functional. A digest of the protocol: as §1
For another assay, the system named is Aspergillus parasiticus. In words: Fungicidal activity against Aspergillus parasiticus CECT 2681 at 0.2 mg/disk after 72 hrs by paper disk-agar diffusion method. It counts as functional. A digest of the protocol:
(§2)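 Fungi were grown on potato dextrose agar (PDA) for 7 days at 28 °C. Conidia were suspended to ~10⁶/mL in 0.05% Tween 80 in sterile water, and 1 mL was mixed into 15 mL PDA. Four 0.5 cm paper disks (0.2 mg/disk) were placed on the set agar. Controls were vehicle-only disks and benomyl at species-dependent doses. The inhibition zone was read in mm at 72 h as the mean ± SE of three independent experiments.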

The subject of assay [6] is Phytophthora citrophthora. As to the kind of experiment: Fungicidal activity against Phytophthora citrophthora CECT 2353 at 0.2 mg/disk after 72 hrs by paper disk-agar diffusion method. The format is functional. A digest of the protocol:
as §2

The test system of a further assay is Trichoderma viride. As to the kind of experiment: Fungicidal activity against Trichoderma viride CECT 2423 at 0.2 mg/disk after 72 hrs by paper disk-agar diffusion method. It counts as functional. An outline of the steps:
as §2

The test system of another assay is Geotrichum candidum. In words: Fungicidal activity against Geotrichum candidum CCM 245 at 0.2 mg/disk after 72 hrs by paper disk-agar diffusion method. The format is functional. A digest of the protocol: as §2
The subject of another assay is Fusarium culmorum. As to the kind of experiment: Fungicidal activity against Fusarium culmorum CCM 172 at 0.2 mg/disk after 72 hrs by paper disk-agar diffusion method. The format is functional. A digest of the protocol:
as §2

In assay [7] the test system is Salmonella typhi. In words: Bactericidal activity against Salmonella typhi CECT 409 at 0.2 mg/disk after 24 hrs by paper disk-agar diffusion method relative to control. It counts as functional, Salmonella enterica subsp. enterica serovar Typhi.
Assay [8] deals with Escherichia coli. In words: Bactericidal activity against Escherichia coli CECT 405 at 0.2 mg/disk after 24 hrs by paper disk-agar diffusion method relative to control. The format is functional.

In the case of `COc1cc2c(cc1OC)C(CCCCCO)N(C)CC2` (stereo unspecified), the “inhibition zone (IZ)” value in the assay on Salmonella typhi [1] was determined as 12.33 mm; with Bacillus cereus, 0 mm; with Escherichia coli [3] it was 11.33 mm; with Enterococcus faecalis, 10.33 mm; in the assay with Escherichia coli [4], 16 mm; with Staphylococcus aureus, 10.67 mm. In [5], the “inhibition zone (IZ)” value is reported as 8 mm. In the assay with Escherichia coli [2], the Activity is 62%.
For `COc1cc2c(cc1OC)C(CCCCCOC(=O)c1ccccc1)N(C)CC2` (stereo unspecified), the “inhibition zone (IZ)” value is recorded as 0 mm in the assay with Aspergillus parasiticus; 9.67 mm with Salmonella typhi [1]; 0 mm in assay [6]; 10.83 mm with Bacillus cereus; 7.25 mm in the assay with Trichoderma viride; 9.83 mm in the assay on Escherichia coli [3]. In addition, the “inhibition zone (IZ)” value in the assay with Enterococcus faecalis is 9.83 mm; in the assay on Escherichia coli [4], 11 mm; in the assay with Geotrichum candidum, 6.75 mm; with Fusarium culmorum, 7 mm; with Staphylococcus aureus, 10.67 mm; in assay [5], 12.17 mm.
With `COc1cc2c(cc1OC)C(CCCCCOC(=O)c1ccc(F)cc1)N(C)CC2` (stereo unspecified), the “inhibition zone (IZ)” value in the assay on Aspergillus parasiticus was 0 mm; in the assay on Salmonella typhi [1] it was 14.83 mm; in assay [6], 0 mm; in the assay with Bacillus cereus, 13 mm; in the assay with Trichoderma viride it was 7 mm; in the assay with Escherichia coli [3] it was 13.67 mm. The “inhibition zone (IZ)” value with Enterococcus faecalis turned out to be 13.67 mm; with Escherichia coli [4] it was 14 mm; in the assay on Geotrichum candidum, 7 mm; in the assay with Fusarium culmorum it was 8 mm; in the assay with Staphylococcus aureus, 13.67 mm; in assay [5], 13.5 mm. For the same compound, the Activity in the assay on Salmonella typhi [7] stood at 61%.
For `COc1cc2c(cc1OC)C(CCCCCOC(=O)c1ccc(Cl)cc1)N(C)CC2` (stereo unspecified), the “inhibition zone (IZ)” value in the assay on Aspergillus parasiticus is 0 mm; in [6], 10.33 mm; in the assay on Bacillus cereus it was 13 mm; in the assay with Trichoderma viride it was 9 mm; with Escherichia coli [3], 11.5 mm; in the assay on Enterococcus faecalis it was 11.67 mm. Moreover, the “inhibition zone (IZ)” value amounted to 13.67 mm in the assay with Escherichia coli [4]; 12.33 mm in the assay on Geotrichum candidum; 6.67 mm in the assay on Fusarium culmorum; 12.67 mm in the assay on Staphylococcus aureus; 12.67 mm in [5].
`COc1cc2c(cc1OC)C(CCCCCOC(=O)CCc1ccc(Cl)cc1)N(C)CC2` (stereo unspecified): the “inhibition zone (IZ)” value in the assay on Aspergillus parasiticus amounted to 0 mm; with Salmonella typhi [1], 8.17 mm; in [6], 8.5 mm; in the assay with Bacillus cereus it was 11 mm; with Trichoderma viride it was 9 mm; with Escherichia coli [3] it was 9.17 mm. Also, the “inhibition zone (IZ)” value with Enterococcus faecalis came out at 8.33 mm; in the assay with Escherichia coli [4], 8.67 mm; with Geotrichum candidum, 8.5 mm; in the assay on Fusarium culmorum it was 9.5 mm; in the assay on Staphylococcus aureus, 8.67 mm; in assay [5] it was 11 mm.
Regarding `COc1ccc(CCC(=O)OCCCCCC2c3cc(OC)c(OC)cc3CCN2C)cc1` (stereo unspecified), the “inhibition zone (IZ)” value in the assay on Aspergillus parasiticus is on record as 0 mm; in the assay on Salmonella typhi [1], 8 mm; in assay [6] it was 0 mm; in the assay with Bacillus cereus, 8.5 mm; with Trichoderma viride, 6 mm; in the assay with Escherichia coli [3], 7.33 mm. In addition, the “inhibition zone (IZ)” value was determined as 7 mm with Enterococcus faecalis; 7 mm with Escherichia coli [4]; 5.75 mm in the assay on Geotrichum candidum; 6.5 mm in the assay on Fusarium culmorum; 7.83 mm in the assay with Staphylococcus aureus; 11.33 mm in assay [5].
Turning to `COc1cc2c(cc1OC)C(CCCCCOC(=O)Nc1ccccc1)N(C)CC2` (stereo unspecified), the “inhibition zone (IZ)” value in the assay on Aspergillus parasiticus is 0 mm; in the assay on Salmonella typhi [1], 12 mm; in [6], 0 mm; with Bacillus cereus it was 12.67 mm; with Trichoderma viride, 5.75 mm; with Escherichia coli [3], 12.33 mm. Besides, the “inhibition zone (IZ)” value in the assay with Enterococcus faecalis came out at 14.17 mm; in the assay on Escherichia coli [4] it was 15.17 mm; with Geotrichum candidum, 6.25 mm; in the assay on Fusarium culmorum, 7 mm; in the assay with Staphylococcus aureus, 15 mm; in assay [5] it was 10.67 mm. The compound further yielded an Activity with Escherichia coli [2] of 59%.
`COc1cc2c(cc1OC)C(CCCCCOC(=O)Nc1ccc(Cl)cc1)N(C)CC2` (stereo unspecified): the “inhibition zone (IZ)” value with Aspergillus parasiticus was found to be 0 mm; with Salmonella typhi [1], 16.33 mm; in assay [6], 0 mm; in the assay on Bacillus cereus, 14.33 mm; in the assay with Trichoderma viride it was 8.67 mm; in the assay on Escherichia coli [3] it was 17.33 mm. Besides, the “inhibition zone (IZ)” value in the assay with Enterococcus faecalis is listed as 18 mm; in the assay with Escherichia coli [4], 13.17 mm; in the assay with Geotrichum candidum it was 10.33 mm; in the assay with Fusarium culmorum it was 7.33 mm; in the assay with Staphylococcus aureus, 17.33 mm; in assay [5], 12.5 mm. The Activity in the assay on Escherichia coli [8] is 68%; in the assay with Salmonella typhi [7], 67%.
For the compound `COc1cc2c(cc1OC)C(CCCCCOC(=O)NCCc1ccccc1)N(C)CC2` (stereo unspecified), the “inhibition zone (IZ)” value with Aspergillus parasiticus is 0 mm; in the assay on Salmonella typhi [1], 13.5 mm; in [6], 0 mm; in the assay with Bacillus cereus it was 10.17 mm; in the assay on Trichoderma viride, 0 mm; with Escherichia coli [3], 14 mm. Besides, the “inhibition zone (IZ)” value in the assay on Enterococcus faecalis stood at 13.67 mm; in the assay with Escherichia coli [4] it was 10.67 mm; with Geotrichum candidum it was 7.67 mm; in the assay with Fusarium culmorum, 0 mm; in the assay on Staphylococcus aureus it was 14 mm; in assay [5], 11 mm.
Turning to `COc1cc2c(cc1OC)C(CCCCCOC(=O)NCCc1ccc(F)cc1)N(C)CC2` (stereo unspecified), the “inhibition zone (IZ)” value in the assay with Aspergillus parasiticus is reported as 0 mm; in the assay with Salmonella typhi [1], 14.83 mm; in assay [6], 0 mm; in the assay with Bacillus cereus it was 11.33 mm; in the assay with Trichoderma viride it was 0 mm; with Escherichia coli [3], 16 mm. Further, the “inhibition zone (IZ)” value is on record as 15 mm with Enterococcus faecalis; 11.33 mm in the assay on Escherichia coli [4]; 7.67 mm with Geotrichum candidum; 0 mm in the assay on Fusarium culmorum; 15.33 mm in the assay with Staphylococcus aureus; 11.67 mm in [5]. Further, the Activity is listed as 62% in the assay with Escherichia coli [8] and 61% in the assay with Salmonella typhi [7].
As for `COc1cc2c(cc1OC)C(CCCCCOC(=O)NCCc1ccc(Cl)cc1)N(C)CC2` (stereo unspecified), the “inhibition zone (IZ)” value with Aspergillus parasiticus is reported as 0 mm; in assay [6], 6.25 mm; in the assay with Bacillus cereus it was 14.67 mm; with Trichoderma viride, 7 mm; in the assay on Escherichia coli [3] it was 17.67 mm; in the assay on Enterococcus faecalis, 17 mm. The “inhibition zone (IZ)” value is given as 12.33 mm in the assay with Escherichia coli [4]; 10 mm with Geotrichum candidum; 15 mm in the assay with Fusarium culmorum; 16.33 mm in the assay on Staphylococcus aureus; 18.33 mm in [5]. For the same compound, the Activity with Escherichia coli [8] and with Salmonella typhi [7] was 75% in each case.
Consider `CCCCC1c2cc(OC)c(OC)cc2CCN1C` (stereo unspecified), for which the “inhibition zone (IZ)” value worked out at 0 mm in the assay on Aspergillus parasiticus; 6.25 mm in the assay with Salmonella typhi [1]; 0 mm in assay [6]; 6 mm in the assay on Bacillus cereus; 0 mm in the assay with Trichoderma viride; 6 mm with Escherichia coli [3]. The “inhibition zone (IZ)” value in the assay on Enterococcus faecalis turned out to be 7 mm; with Escherichia coli [4], 0 mm; in the assay with Geotrichum candidum it was 0 mm; with Fusarium culmorum it was 5.5 mm; with Staphylococcus aureus it was 6 mm; in assay [5], 6 mm.
